In brackets after ≈: the same amount, converted by molar mass.
Legend:
[1] = tested on: Mycobacterium tuberculosis; experiment: Antitubercular activity against Mycobacterium tuberculosis; format: functional
Method in brief: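 Whole-cell assay against replicating Mtb, scored as MIC99 in μM. Run multiple times in two independent laboratories, with discrepant results repeated until concordant. Values are averages of multiple measurements ± SD.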

[2] = tested on: Mycobacterium tuberculosis; experiment: Bactericidal activity against Mycobacterium tuberculosis assessed as minimum concentration required for anaerobicidal activity; format: functional
Method in brief: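 Minimum anaerobicidal concentration (μM) against non-replicating Mtb. Run multiple times in two independent laboratories, with discrepant results repeated until concordant. Values are averages of multiple measurements ± SD.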

[3] = Solubility of the compound at pH 6.8; format: physicochemical; settings: buffer
Liver [4] = experiment: Intrinsic clearance in mouse liver microsome at 5 mg/kg, iv after 24 hrs by LC/MS/MS analysis; format: ADME; settings: microsomes
Liver [5] = experiment: Half life in mouse liver microsome at 5 mg/kg, iv after 24 hrs by LC/MS/MS analysis; format: ADME; settings: microsomes
[6] = Elimination half life in mouse at 5 mg/kg, iv by LC/MS/MS analysis; format: ADME, organism-based; set-up: dose 5 mg/kg, route intravenous; settings: in vivo, read-out: beta t1/2 (converted)
Method in brief: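 Single intravenous dose of 5mg/kg, using the supernatant of a centrifuged formulation. Blood was sampled at time points from 1min to 24h after dosing. Plasma was extracted and analysed by LC/MS/MS. Pharmacokinetic parameters, including elimination half-life, came from non-compartmental analysis.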

[7] = Solubility of the compound; format: physicochemical
Method in brief: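 Solubility was measured in buffer at pH 6.8 and reported in μg/mL.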

SMILES | MIC99 [1] | Activity [2] | solubility [3] | CL (Liver [4]) | t1/2 (Liver [5]) | half-life [6] | solubility [7] | solubility ([3]; read-out: solubility)
COc1cc(CN[C@@H]2COc3nc([N+](=O)[O-])cn3C2)ccc1OC(F)(F)F | 0.07 µM (≈ 0.0272 µg/mL) | 2.1 µM | – | – | – | – | – | –
CN(Cc1ccc(OC(F)(F)F)cc1)[C@@H]1COc2nc([N+](=O)[O-])cn2C1 | 0.15 µM (≈ 0.0558 µg/mL) | 2.5 µM | 10 µg/mL (≈ 26.9 µM) | 124.9 µL/min/mg | 11 min | – | – | –
O=[N+]([O-])c1cn2c(n1)OC[C@@H](NCc1ccc(OC(F)(F)F)cc1OCc1ccccc1)C2 | 0.24 µM (≈ 0.111 µg/mL) | 7.5 µM | – | – | – | – | – | –
O=[N+]([O-])c1cn2c(n1)OC[C@@H](OCc1ccc(OC(F)(F)F)c(O)c1)C2 | 0.14 µM (≈ 0.0525 µg/mL) | 8.3 µM | – | – | – | – | – | –
O=[N+]([O-])c1cn2c(n1)OC[C@@H](OCc1ccc(OC(F)(F)F)c(F)c1)C2 | 0.17 µM (≈ 0.0641 µg/mL) | 7.5 µM | – | – | – | – | – | –
CC(N[C@@H]1COc2nc([N+](=O)[O-])cn2C1)c1ccc(OC(F)(F)F)cc1 (mixture of isomers) | 0.44 µM | 5.6 µM | – | – | – | – | – | –
CN1CCN(c2cc(CN[C@@H]3COc4nc([N+](=O)[O-])cn4C3)ccc2OC(F)(F)F)CC1 | 0.17 µM (≈ 0.0776 µg/mL) | 7.8 µM | – | – | – | – | – | –
CCNC(=O)N(Cc1ccc(OC(F)(F)F)cc1)[C@@H]1COc2nc([N+](=O)[O-])cn2C1 | 17 µM (≈ 7.3 µg/mL) | 69 µM | – | – | – | – | – | –
O=[N+]([O-])c1cn2c(n1)OC[C@@H](NCc1ccc(OC(F)(F)F)c(O)c1)C2 | 0.16 µM (≈ 0.0599 µg/mL) | 7.5 µM | – | 61.9 µL/min/mg | 22.4 min | 24 min | – | –
CCC(=O)N(Cc1ccc(OC(F)(F)F)cc1)[C@@H]1COc2nc([N+](=O)[O-])cn2C1 | – | – | – | – | – | – | Insoluble | –
CC(C)N(Cc1ccc(OC(F)(F)F)cc1)[C@@H]1COc2nc([N+](=O)[O-])cn2C1 | 0.34 µM (≈ 0.136 µg/mL) | 11 µM | < 2 µg/mL | 433 µL/min/mg | 3.2 min | – | – | –
COC(=O)c1cc(CN[C@@H]2COc3nc([N+](=O)[O-])cn3C2)ccc1OC(F)(F)F | 0.14 µM (≈ 0.0583 µg/mL) | 11 µM | – | – | – | – | – | –
O=[N+]([O-])c1cn2c(n1)OC[C@@H](NCc1ccc(OC(F)(F)F)cc1Cl)C2 | 0.13 µM (≈ 0.0511 µg/mL) | 2.1 µM | 30 µg/mL (≈ 76.4 µM) | 69.7 µL/min/mg | 19.9 min | – | – | –
O=[N+]([O-])c1cn2c(n1)OC[C@@H](NC(c1ccc(OC(F)(F)F)cc1)c1ncc[nH]1)C2 (mixture of isomers) | 0.52 µM | 17 µM | – | – | – | – | – | –
O=[N+]([O-])c1cn2c(n1)OC[C@@H](NCc1ccc(OC(F)(F)F)c(F)c1)C2 | 0.12 µM (≈ 0.0452 µg/mL) | 4.2 µM | – | 58.7 µL/min/mg | 23.6 min | – | – | –
CC(=O)N(Cc1ccc(OC(F)(F)F)cc1)[C@@H]1COc2nc([N+](=O)[O-])cn2C1 | 50 µM (≈ 20 µg/mL) | >50 µM | – | – | – | – | – | –
O=[N+]([O-])c1cn2c(n1)OC[C@@H](NCc1ccc(OC(F)(F)F)cc1)C2 | 0.36 µM (≈ 0.129 µg/mL) | 14 µM | – | – | – | – | – | –
O=[N+]([O-])c1cn2c(n1)OC[C@@H](NCc1ccc(OC(F)(F)F)cc1Oc1ccccc1)C2 | 0.06 µM (≈ 0.027 µg/mL) | 4.4 µM | 3 µg/mL (≈ 6.66 µM) | 216.6 µL/min/mg | 6.4 min | – | – | –
O=CN(Cc1ccc(OC(F)(F)F)cc1)[C@@H]1COc2nc([N+](=O)[O-])cn2C1 | 0.79 µM (≈ 0.305 µg/mL) | 12.5 µM | – | – | – | – | – | –
O=[N+]([O-])c1cn2c(n1)OC[C@@H](NCc1ccc(OC(F)(F)F)c(Cl)c1)C2 | 0.12 µM (≈ 0.0471 µg/mL) | 4.2 µM | – | 103.4 µL/min/mg | 13.4 min | 258 min | – | –
CCCCC(N[C@@H]1COc2nc([N+](=O)[O-])cn2C1)c1ccc(OC(F)(F)F)cc1 (mixture of isomers) | 0.15 µM | 4.4 µM | – | – | – | – | – | –
COc1cc(CO[C@@H]2COc3nc([N+](=O)[O-])cn3C2)ccc1OC(F)(F)F | 0.13 µM (≈ 0.0506 µg/mL) | 4.2 µM | – | – | – | – | – | –
O=[N+]([O-])c1cn2c(n1)OC[C@@H](NC(c1ccc(OC(F)(F)F)cc1)c1ncco1)C2 (mixture of isomers) | 0.4 µM | 7.8 µM | – | – | – | – | – | –

SMILES | MIC99 [1] | Activity [2] | solubility [3] | CL (Liver [4]) | t1/2 (Liver [5]) | half-life [6] | solubility [7] | solubility ([3]; read-out: solubility)
CCCN(Cc1ccc(OC(F)(F)F)cc1)[C@@H]1COc2nc([N+](=O)[O-])cn2C1 | 0.11 µM (≈ 0.044 µg/mL) | 3.8 µM | < 2 µg/mL | 407 µL/min/mg | 3.4 min | – | – | –
O=[N+]([O-])c1cn2c(n1)OC[C@@H](NCc1ccc(OC(F)(F)F)cc1N1CCCCC1)C2 | 0.21 µM (≈ 0.0927 µg/mL) | 11 µM | – | – | – | – | – | –
O=[N+]([O-])c1cn2c(n1)OC[C@@H](NCc1ccc(OC(F)(F)F)cc1N1CCOCC1)C2 | 0.15 µM (≈ 0.0665 µg/mL) | 10 µM | – | – | – | – | – | –
O=C(c1ccccc1)N(Cc1ccc(OC(F)(F)F)cc1)[C@@H]1COc2nc([N+](=O)[O-])cn2C1 | 8.8 µM (≈ 4.07 µg/mL) | >50 µM | – | – | – | – | – | –
O=C(c1cccc(Cl)c1)N(Cc1ccc(OC(F)(F)F)cc1)[C@@H]1COc2nc([N+](=O)[O-])cn2C1 | 7.5 µM (≈ 3.73 µg/mL) | 21 µM | – | – | – | – | – | –
O=C(c1ccc(Cl)cc1)N(Cc1ccc(OC(F)(F)F)cc1)[C@@H]1COc2nc([N+](=O)[O-])cn2C1 | 1.3 µM (≈ 0.646 µg/mL) | 7.8 µM | – | – | – | – | – | –
CN1CCN(c2cc(OC(F)(F)F)ccc2CN[C@@H]2COc3nc([N+](=O)[O-])cn3C2)CC1 | 2.2 µM (≈ 1 µg/mL) | 33 µM | – | – | – | – | – | –
O=[N+]([O-])c1cn2c(n1)OC[C@@H](NCc1ccc(OC(F)(F)F)c(Oc3ccccc3)c1)C2 | 0.14 µM (≈ 0.0631 µg/mL) | 3.9 µM | – | 149 µL/min/mg | 9.3 min | – | – | < 2 µg/mL
O=[N+]([O-])c1cn2c(n1)OC[C@@H](OCc1ccc(OC(F)(F)F)cc1)C2 [PRETOMANID] | 0.63 µM (≈ 0.226 µg/mL) | 8.8 µM | – | – | – | – | – | –
O=[N+]([O-])c1cn2c(n1)OC[C@@H](NC(CCO)c1ccc(OC(F)(F)F)cc1)C2 (mixture of isomers) | 0.13 µM | 23 µM | – | – | – | – | – | –
O=[N+]([O-])c1cn2c(n1)OC[C@@H](NC(CO)c1ccc(OC(F)(F)F)cc1)C2 (mixture of isomers) | 0.3 µM | 11 µM | – | – | – | – | – | –
O=[N+]([O-])c1cn2c(n1)OC[C@@H](NCc1ccc(OC(F)(F)F)cc1OC1CC1)C2 | 0.06 µM (≈ 0.0249 µg/mL) | 2 µM | 11 µg/mL (≈ 26.5 µM) | 150.7 µL/min/mg | 9.2 min | – | – | –
O=[N+]([O-])c1cn2c(n1)OC[C@@H](NCc1ccc(OC(F)(F)F)cc1F)C2 | 0.12 µM (≈ 0.0452 µg/mL) | 2.5 µM | 72 µg/mL (≈ 191 µM) | 95.6 µL/min/mg | 14.5 min | – | – | –
CCC(N[C@@H]1COc2nc([N+](=O)[O-])cn2C1)c1ccc(OC(F)(F)F)cc1 (mixture of isomers) | 0.36 µM | 3.1 µM | – | – | – | – | – | –
NC(=O)C(N[C@@H]1COc2nc([N+](=O)[O-])cn2C1)c1ccc(OC(F)(F)F)cc1 (mixture of isomers) | 0.41 µM | 30 µM | – | – | – | – | – | –
O=[N+]([O-])c1cn2c(n1)OC[C@@H](NCc1ccc(OC(F)(F)F)cc1OCC1CC1)C2 | 0.1 µM (≈ 0.0428 µg/mL) | 4.2 µM | 6 µg/mL (≈ 14 µM) | 866.3 µL/min/mg | 1.6 min | – | – | –
O=C(c1ccccc1Cl)N(Cc1ccc(OC(F)(F)F)cc1)[C@@H]1COc2nc([N+](=O)[O-])cn2C1 | 5.6 µM (≈ 2.78 µg/mL) | >50 µM | – | – | – | – | – | –
O=[N+]([O-])c1cn2c(n1)OC[C@@H](NCc1ccc(OC(F)(F)F)cc1Br)C2 | 0.09 µM (≈ 0.0393 µg/mL) | 2 µM | – | – | – | – | – | –
CCCC(N[C@@H]1COc2nc([N+](=O)[O-])cn2C1)c1ccc(OC(F)(F)F)cc1 (mixture of isomers) | 0.27 µM | 3.8 µM | – | – | – | – | – | –
O=[N+]([O-])c1cn2c(n1)OC[C@@H](NCc1ccc(OC(F)(F)F)c(N3CCOCC3)c1)C2 | 0.15 µM (≈ 0.0665 µg/mL) | 7 µM | – | – | – | – | – | –
COc1cc(OC(F)(F)F)ccc1CN[C@@H]1COc2nc([N+](=O)[O-])cn2C1 | 0.23 µM (≈ 0.0893 µg/mL) | 5.2 µM | – | – | – | – | – | –
O=[N+]([O-])c1cn2c(n1)OC[C@@H](NCc1ccc(OC(F)(F)F)cc1O)C2 | 0.09 µM (≈ 0.0337 µg/mL) | 4.4 µM | 25 µg/mL (≈ 66.8 µM) | 96.9 µL/min/mg | 14.3 min | – | – | –

Reference: ChEMBL document CHEMBL1821556, “Structure-activity relationships of antitubercular nitroimidazoles. 3. Exploration of the linker and lipophilic tail of ((s)-2-nitro-6,7-dihydro-5H-imidazo[2,1-b][1,3]oxazin-6-yl)-(4-trifluoromethoxybenzyl)amine (6-amino PA-824)” (J Med Chem, 2011)
